Assay outcomes: PubChem BioAssay, several laboratories
In the library only some 1.8% were active in any assay of this set; here they are far more common.
Runt-SMMHC FRET = blocks binding of human RUNX1 Runt domain to CBFb-SMMHC; Q01196+Q13951; Cerulean-Runt/Venus-CBFb-SMMHC FRET ratio 530/480, 1 h; inhibition, % at 20 µM; 220,000 tested, 0.74% active; AID 1434;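 active = mean inhibition across duplicate retests at 20 µM reaching about 50%, limit read from the data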;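 also: 0% = DMSO wells and 100% = wells with excess untagged CBFb-SMMHC; inhibitors lower the FRET ratio by blocking Runt binding to CBFb-SMMHC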
Target sequence (Q01196 whole entry, looked up, the tested form may be a part): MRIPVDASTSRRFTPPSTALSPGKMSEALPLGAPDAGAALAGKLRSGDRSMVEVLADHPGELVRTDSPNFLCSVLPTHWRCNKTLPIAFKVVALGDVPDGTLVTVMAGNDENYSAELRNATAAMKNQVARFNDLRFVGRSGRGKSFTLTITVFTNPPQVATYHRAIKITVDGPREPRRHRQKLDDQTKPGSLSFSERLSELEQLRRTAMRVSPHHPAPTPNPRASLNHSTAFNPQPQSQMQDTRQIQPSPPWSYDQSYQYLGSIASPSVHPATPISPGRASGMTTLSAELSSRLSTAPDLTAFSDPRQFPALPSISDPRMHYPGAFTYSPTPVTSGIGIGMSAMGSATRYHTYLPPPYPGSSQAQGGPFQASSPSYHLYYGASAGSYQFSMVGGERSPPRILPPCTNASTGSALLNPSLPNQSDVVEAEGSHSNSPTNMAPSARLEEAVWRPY
Target sequence (Q13951 whole entry, looked up, the tested form may be a part): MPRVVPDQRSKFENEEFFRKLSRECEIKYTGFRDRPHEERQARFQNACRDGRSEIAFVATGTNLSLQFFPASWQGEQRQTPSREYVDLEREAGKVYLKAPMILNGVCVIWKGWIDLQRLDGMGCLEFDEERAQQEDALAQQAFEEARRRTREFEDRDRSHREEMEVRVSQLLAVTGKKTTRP
Runt-CBFb FRET = inhibitors of human RUNX1 Runt domain binding to CBFb. Q01196+Q13951. AID 1496. 220,000 tested, 0.46% active. inhibition, % at 20 µM. Cerulean-Runt/Venus-CBFb FRET ratio 530/480, 1 h;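 active = inhibition over about 50% at 20 µM in the single-dose screen, limit read from the data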;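 also: 0% = DMSO wells and 100% = excess unlabeled CBFb competitor control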
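Assay system: Cerulean-Runt domain / Medium: Tris 50 mM pH 7.5, KCl, K2SO4, 0.01% BSA / Timing: protein complex preformed 1 h, compound exposure 1 h, room temperature, dark / Measured by: FRET, excitation 422 nm, emission at 530 and 480 nm / Evaluation: loss of energy transfer signal / Control set: 5 µM unlabeled CBFb as full-inhibition high control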
RanGTP-Imp inh = disruptors of Ran-importin-beta complex formation – biochemical, FRET, CFP-Ran, YFP-importin-beta, homogeneous, primary screen; cell-free CFP-Ran/YFP-importin-beta FRET ratio; inhibition, % (concentration not given with the values); 300,000 tested, 1.1% active;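 active = more than half of the replicate wells show a fall in the fluorescence ratio signal beyond about 16%, limit read from the data, passing the limit was not always enough; inconclusive = exactly half of the replicate wells pass the set limit; inactive = fewer than half of replicates pass the limit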;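 also: 0% = DMSO wells and 100% = Ran loaded with GDP instead of GTP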
Hck-Nef inh = human Hck-Nef kinase inhibition | P08631 | Recombinant Hck-YEEI plus Nef, Z-Lyte FRET kinase assay | inhibition, % at 20 µM | 220,000 tested, 0.68% active;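 active = Hck-Nef kinase inhibition above about 50%, limit read from the data; inactive = inhibition below that limit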;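 also: 0% = DMSO with Hck plus Nef and 100% = Hck alone without Nef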
YIC FRET counter = counter-screen: alters YIC FRET probe signal; IC50, µM; Purified YIC probe, intramolecular FRET ratio YFP/CFP; 1,000 tested, 40% active; shares compounds with RanGTP-Imp inh; AID 435026;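 active = fitted half-maximal inhibitory concentration no more than tenfold above the top dose tested; inconclusive = flat fit with 30 to 70% activity, or poor fit; inactive = half-maximal concentration beyond tenfold above the top dose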
Numbers without * were called inactive; ? = inconclusive; · = not tested or not shown.

SMILES | Runt-SMMHC FRET | Runt-CBFb FRET | RanGTP-Imp inh | Hck-Nef inh | YIC FRET counter
CC(=O)c1ccc(OC(=O)c2nc(-c3ccccc3)oc2C)cc1 | · | · | -1 | · | ·
NS(=O)(=O)c1cccc(NC(=O)CCSc2ccc(Cl)cc2)c1 | -22 | 9 | 19* | 7 | >50
Cn1c(CNC(=O)CCNC(=O)c2cccc(Br)c2)cc(=O)n(C)c1=O | · | · | 6 | · | ·
NC(=S)Cc1nc(-c2ccc(Cl)cc2)cs1 | -10 | 1 | 18* | 31 | >50
NC(=O)c1sc2nc(-c3ccccc3)ccc2c1N | · | · | 5 | · | ·
COc1ccccc1C1CC(c2ccc(Cl)cc2)Nc2nc(N)nn21 (configuration not stated) | 4 | -1 | 18* | 1 | >50
CCOC(=O)CC(=O)CSc1nc2ccc(C)cc2cc1C#N | -47 | 11 | · | 2 | ·
CCN(CC)c1ccc(/C=N/NC(=O)c2c(Cl)cnn2C)c(O)c1 | 83* | 74* | 22* | 11 | 4*
COc1ccccc1C(=O)NCCNc1nc2cc(C)cc(C)c2cc1C#N | · | · | 19* | · | 40*
Cc1c(C)c2cc(Cl)c(O)c(CN(C)C)c2oc1=O | 81* | 92* | 33* | 87* | 29*
O=C(COc1ccccc1)Nc1nc2c(s1)CCCC2 | · | · | -2 | · | ·
NC(=O)c1c(N)sc2c1CCCC2 | -3 | 13 | -10 | -5 | ·
CS(=O)(=O)c1nsc2nc(=O)c(/C=C3\C=Nc4ccccc43)c(N)n12 | 73* | 29 | 25* | 26 | 20*
CCN(CC)c1ccc(NC(=S)NCC2CCCO2)cc1 (configuration not stated) | -1 | 6 | -4 | -4 | ·
Cc1c(C(=O)O)cccc1-c1ccc(/C=C2\SC(=O)NC2=O)o1 | · | · | 7 | · | ·
CC1=NN(C(=O)c2ccccc2)C(O)(c2ccc(Br)cc2)C1 (configuration not stated) | -3 | 3 | 24* | 2 | >50
COc1ccc(CCNC(=O)c2ccc3c(=O)n(Cc4ccco4)c(=S)[nH]c3c2)cc1OC | -12 | 7 | -1 | 3 | ·
Nc1c(C(=O)NCc2ccccc2)c2nc3ccccc3nc2n1-c1ccc2c(c1)OCO2 | 6 | -8 | 35* | 27 | 11*
C=CCOC(=O)C1=C[C@@H](c2coc3ccccc3c2=O)C[C@@H](OCCCCO)O1 | · | · | -3 | · | ·
COc1ccc(Cn2c(O)c(C=Nc3ccccc3C(=O)O)c3ccccc3c2=O)cc1 | 3 | 2 | 6 | 24 | ·
O=c1c2ccccc2[nH]c2ccccc12 | 83* | 120* | 19* | 144* | 49*
O=C(O)c1ccccc1P(=O)(c1ccccc1)c1ccccc1 | -1 | 1 | 16* | 18 | >50
C=CCN(C(=O)CCC(=O)Nc1cc(C)on1)C(C(=O)NC1CCCC1)c1ccc(CC)cc1 (configuration not stated) | · | · | 1 | · | ·
CCCCNC(=NCc1cccc(C(F)(F)F)c1)Nc1ccccc1 | · | · | -1 | · | ·
COc1ccc(C(NC(=O)/C=C/c2ccco2)c2ccc(OC)c(OC)c2)cc1OC | 12 | 15 | -3 | 5 | ·
SMILES | Runt-SMMHC FRET | Runt-CBFb FRET | RanGTP-Imp inh | Hck-Nef inh | YIC FRET counter
CS(=O)(=O)N(CC(=O)NCCSCc1ccco1)c1ccc(Cl)cc1 | -1 | 3 | 16* | 19 | >50
CN=Cc1sc2ccccc2c1O | 54 | 28 | 13 | 2 | ·
Cc1cccn2c(=O)c3cc(C#N)c(=NC(=O)c4cccs4)n(CC(C)C)c3nc12 | 88* | 39 | 151* | 16 | ·
c1c2c(cc3sc(N4CCOCC4)nc13)OCCO2 | 0 | 0 | 23* | 2 | >50
O=C(CC1OC(=O)c2ccccc21)Nc1cc(Cl)ccc1N1CCCC1 (configuration not stated) | · | · | -2 | · | ·
Cc1cc(C)c2c(N)c(C(=O)NN3CC(=O)N(c4ccccc4F)CC3=O)sc2n1 | 8 | 6 | 16* | 11 | >50
Cn1c2ccccc2c(=O)c2ccc(F)cc21 | · | · | 35* | · | 15*
Cc1ccc(NC(=O)CN2C(=O)S/C(=C/c3ccc(-c4cccc(C(=O)O)c4)o3)C2=O)cc1 | -1 | -28 | · | 42 | ·
N#CC1=C2SCN(Cc3ccccc3)CN2C(=O)CC1c1ccc2c(c1)OCO2 (configuration not stated) | 24 | 29 | ? | 0 | ·
Cc1cccc(NC(=O)c2cc3c(s2)-c2c(C)cccc2OC3)n1 | 61 | -18 | 30* | 87* | 7.3*
CC(=O)O/N=C/c1c(Cl)n(C)c2ccccc12 | 4 | -1 | 48* | 7 | >50
COc1ccc(S(=O)(=O)NCCc2cn3nc(C)c(C)nc3n2)cc1C | · | · | 11 | · | ·
Cc1cc2ncc(-c3cccs3)nc2cc1C | · | · | 4 | · | ·
CC(C)n1c(SCC(=O)NC2CC2)nnc1-c1ccco1 | · | · | -1 | · | ·
CC(=O)c1sc2nc(C)c3c(c2c1N)CCCC3 | 90* | 44 | 31* | 29 | 14*
N#Cc1c2ncn(CC(=O)c3ccc(Br)cc3)c(=O)c2c2n1CCC2 | -1 | -5 | 16* | 0 | >50
COc1ccc(C2C(C#N)=C(C)NC3=C2C(=O)CC(C)(C)C3)cc1 (configuration not stated) | 40 | 17 | -2 | 18 | ·
CCOC(=O)c1c(NC(=O)c2cccs2)sc2c1CCN(C(=O)OCC)C2 | 1 | -2 | -3 | 2 | ·
CCOC(=O)c1c(NC(=O)C2CCCCC2)sc2c1CCN(C(C)C)C2 | · | · | 40* | · | >50
CC1C=CCC2C(=O)N(c3ccccc3OC(=O)c3cccs3)C(=O)C12 (configuration not stated) | -1 | 0 | 22* | 18 | >50
Cc1cc(S(=O)(=O)N2CCN(c3c(C)cccc3C)CC2)ccc1F | -5 | 1 | 22* | -1 | >50
CC(C)Cc1nn2c(N)c(/C=C3\C=Nc4ccccc43)c(=O)nc2s1 | -54 | -85 | 25* | 17 | >50
CN(CC(=O)Nc1cccc(F)c1)C(=O)c1ccccc1Cc1ccccc1 | · | · | 0 | · | ·
COc1ccc(-n2nnnc2CNC(=O)C2CC(=O)N(c3ccc(Cl)cc3)C2)cc1 (configuration not stated) | · | · | -3 | · | ·
O=C(OCc1cccc2ccccc12)c1ccc2c(=O)[nH]c(CN3CCOCC3)nc2c1 | -10 | -1 | ? | 2 | ·
SMILES | Runt-SMMHC FRET | Runt-CBFb FRET | RanGTP-Imp inh | Hck-Nef inh | YIC FRET counter
N=c1c(S(=O)(=O)c2ccc(Cl)cc2)cc2c(=O)n3ccccc3nc2n1Cc1cccnc1 | · | · | 33* | · | ?
OCCNc1c2ccccc2nc2c(F)c(F)c(F)c(F)c12 | · | 47 | 20* | 0 | 6.5*
Cc1ccc(S(=O)(=O)Nc2nc3ccccc3nc2NCc2ccco2)cc1 | 36 | 12 | 20* | 2 | 13*
COc1ccc(N2C(=O)CC(C#N)=C2N)cc1 | -7 | -4 | 18* | 15 | >50
COc1ccc(-n2nc3c(N)n[nH]c3cc2=O)cc1 | -20 | -6 | -14 | 5 | ·
CCn1c(=O)cc(N2CCCCC2)[nH]c1=O | 0 | 1 | 23* | 2 | >50
COCCNc1cc(C)nc2cc(-c3ccc(C)cc3)nn12 | 25 | 3 | 19* | 13 | 3.8*
O=C(NCC1CCCO1)c1cc2ccccc2nc1Cl (configuration not stated) | -2 | 1 | 7 | 7 | ·
Brc1ccc2nc3c(n2c1)CCCC3 | -3 | -3 | 3 | -1 | ·
[O-][n+]1c2c(nc3c1-c1ccccc1C3O)CCCC2 (configuration not stated) | · | · | ? | 20 | ·
